We go through four compounds from ChEMBL document CHEMBL4840318, “The Total Chemical Synthesis and Biological Evaluation of the Cationic Antimicrobial Peptides, Laterocidine and Brevicidine” (2021).

≈ marks a conversion by molar mass, not a printed value. Positions of bridges follow the written chain, without caps; N, C: chain ends. Non-standard residues stand in square brackets, D forms with d. Residues, ends and D or L forms follow the SMILES beside them. ξ: configuration not given here. *: point of attachment. Octanoyl(7-Me) = CC(C)CCCCCC(=O)*; Hexanoyl(4ξ-Me) = CCC(C)CCC(=O)*; dOrn = NCCC[C@@H](N)C(=O)O; X1 = CC[C@H](C)CCCCC(=O)*; Orn = NCCC[C@H](N)C(=O)O; Dab = NCC[C@H](N)C(=O)O

The term MIC denotes the least concentration at which growth counts as inhibited.

Holding throughout (type): functional
In experiment [1] the test system is Escherichia coli. In words: Antibacterial activity against Escherichia coli ATCC 25922 assessed as inhibition of bacterial growth incubated for 24 hrs by multiplate photometer method.
For experiment [2], the system named is Escherichia coli. Put plainly: Antibacterial activity against Escherichia coli ATCC 25922 assessed as inhibition of bacterial growth incubated for 18 hrs by CLSI protocol based method. The essentials:
(§1)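 CLSI broth microdilution in cation-adjusted Mueller Hinton broth, in polypropylene plates. Bacteria were grown at 37 °C with shaking (200 rpm) for 8 h, then diluted into fresh medium and added to the wells. Compounds were tested as twofold dilutions from 64 to 0.25 μM (final), in triplicate, with growth and sterility controls. Plates were incubated at 37 °C with shaking. MIC is the lowest concentration with no growth, consistent across three biological replicates.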

Experiment [3] deals with Staphylococcus aureus. In words: Antibacterial activity against methicillin-resistant Staphylococcus aureus assessed as inhibition of bacterial growth incubated for 24 hrs by multiplate photometer method.
For experiment [4], the system named is Staphylococcus aureus. Put plainly: Antibacterial activity against Staphylococcus aureus ATCC 29213 assessed as inhibition of bacterial growth incubated for 18 hrs by CLSI protocol based method. The gist of the method: as §1

Take `CC[C@H](C)[C@@H]1NC(=O)[C@@H](NC(=O)[C@H](Cc2c[nH]c3ccccc23)NC(=O)[C@@H](CCCN)NC(=O)CNC(=O)[C@H](CCCN)NC(=O)[C@@H](CCCN)NC(=O)[C@@H](Cc2c[nH]c3ccccc23)NC(=O)[C@@H](Cc2ccc(O)cc2)NC(=O)[C@@H](CO)NC(=O)CCCCCC(C)C)[C@@H](C)OC(=O)CNC(=O)CNC(=O)[C@H](CC(N)=O)NC1=O` ({Octanoyl(7-Me)}-[dS][dY][dW][dOrn][Orn]G[dOrn]WTINGG; ester 9-C): the MIC in the experiment with Escherichia coli [1] is 2 µg/mL (≈ 1.25 µM); with Escherichia coli [2], 0.25 µg/mL (≈ 0.156 µM); in the experiment with Staphylococcus aureus [3], greater than 64 µg/mL; with Staphylococcus aureus [4], greater than 64 µg/mL.
`CC1(C)S[C@@H]2[C@H](NC(=O)[C@H](N)c3ccc(O)cc3)C(=O)N2[C@H]1C(=O)O` [AMOXICILLIN]: the values for the MIC in the experiment with Escherichia coli [2] and in the experiment with Staphylococcus aureus [4] were 6 µg/mL (≈ 16.4 µM) and 3 µg/mL (≈ 8.21 µM), respectively.
As for `CC[C@H](C)CCCCC(=O)N[C@@H](CCN)C(=O)N[C@H](C(=O)N[C@@H](CCN)C(=O)N[C@H]1CCNC(=O)[C@H]([C@@H](C)O)NC(=O)[C@H](CCN)NC(=O)[C@H](CCN)NC(=O)[C@H](CC(C)C)NC(=O)[C@@H](Cc2ccccc2)NC(=O)[C@H](CCN)NC1=O)[C@@H](C)O` (X1-[Dab]T[Dab][Dab][Dab][dF]L[Dab][Dab]T; lactam 4-C), the MIC was 1 µg/mL (≈ 0.831 µM) in the experiment with Escherichia coli [1], 0.3 µg/mL (≈ 0.249 µM) in the experiment on Escherichia coli [2], 32 µg/mL (≈ 26.6 µM) with Staphylococcus aureus [3] and greater than 64 µg/mL in the experiment with Staphylococcus aureus [4].
On to `CCC(C)CCC(=O)N[C@H](CC(N)=O)C(=O)N[C@H](Cc1ccc(O)cc1)C(=O)N[C@H](Cc1c[nH]c2ccccc12)C(=O)N[C@H](CCCN)C(=O)N[C@@H](CCCN)C(=O)NCC(=O)N[C@H](CCCN)C(=O)N[C@@H](Cc1c[nH]c2ccccc12)C(=O)N[C@@H]1C(=O)N[C@@H]([C@@H](C)CC)C(=O)NCC(=O)N[C@@H](CO)C(=O)O[C@@H]1C` (some centres undefined) ({Hexanoyl(4ξ-Me)}-[dN][dY][dW][dOrn][Orn]G[dOrn]WTIGS; ester 9-C), for which the MIC in the experiment on Escherichia coli [1] is 2 µg/mL (≈ 1.32 µM); with Escherichia coli [2], 2 µg/mL (≈ 1.32 µM); in the experiment on Staphylococcus aureus [3], greater than 64 µg/mL; in the experiment on Staphylococcus aureus [4] it was greater than 64 µg/mL.
